From PubChem
Only some compounds are listed: those with a hit (about 1.4% of all), similar ones and a draw of the others.
GSTO1 counter: blocks human GSTO1 in RBBP9 counter-screen; 1.1% of 300,000 active; recombinant GSTO1, activity-based probe fluorescence polarization; inhibition, % at 5.96 µM; AID 1974;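 active means inhibition above the campaign mean inhibition plus 3 SD, cut at about 35% in these data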;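 further: 0% = GSTO1-1 with DMSO and 100% = wells lacking GSTO1-1 enzyme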
Target sequence (P78417 whole entry, looked up): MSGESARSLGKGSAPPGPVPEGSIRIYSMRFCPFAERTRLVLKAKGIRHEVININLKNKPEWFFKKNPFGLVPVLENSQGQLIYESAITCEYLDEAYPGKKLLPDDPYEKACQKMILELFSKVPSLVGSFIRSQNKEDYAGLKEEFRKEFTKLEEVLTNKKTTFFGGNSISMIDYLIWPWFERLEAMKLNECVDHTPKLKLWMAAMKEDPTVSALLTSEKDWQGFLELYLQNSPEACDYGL
HKDC1 inhibitor: blocks human hexokinase HKDC1 activity | Q2TB90 | recombinant HKDC1, G6PDH/diaphorase resazurin coupled fluorescence | inhibition, % at 20 µM | 0.16% of 340,000 active | AID 493160;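 active means inhibition above about 35% when tested at 20 µM, limit read from the data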;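 further: plate controls were DMSO wells with enzyme for no effect and DMSO wells lacking enzyme for full effect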
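Material – in-house recombinant HK5 (HKDC1) enzyme · Quantity – HKDC1 at 5 µg/mL · Buffer or medium – pH 8.0 Tris buffer with 10 mM MgCl2 · Reagent – glucose with 1 mM ATP · Dosing – single 20 µM dose · Times – reaction time 90 min, room temperature, protected from light · Technique – resorufin fluorescence at 613 nm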
Apaf-1 inh: human Apaf-1 inhibition; O14727; reconstituted apoptosome caspase-3 activity, DEVD-Rh110 fluorescence; inhibition, % at 20 µM; 0.71% of 330,000 active; AID 489030; active means inhibition of at least 40% at 20 µM;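 further: plate controls were DMSO wells for no effect and DEVD-CHO caspase inhibitor wells for full effect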
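Assay system: Apoptosome proteins | Medium: pH 7.5 Hepes buffer with CHAPS, BSA, DTT | Also added: Cytochrome c and DEVD-Rh110 substrate | Times: 30 min plus 50 min, RT | Detection: Rhodamine 110 fluorescence at Ex 480/Em 540 nm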
UBC9 SUMO inh: blocks human SUMOylation mediated by UBC9. P63279. HTRF SUMOylation assay, SAE1/SAE2 + UBC9, in vitro. inhibition, % at 35 µM. 0.36% of 290,000 active; in the data active means inhibition above about 50%, passing the limit was not always enough
Target sequence (P63279 whole entry, looked up): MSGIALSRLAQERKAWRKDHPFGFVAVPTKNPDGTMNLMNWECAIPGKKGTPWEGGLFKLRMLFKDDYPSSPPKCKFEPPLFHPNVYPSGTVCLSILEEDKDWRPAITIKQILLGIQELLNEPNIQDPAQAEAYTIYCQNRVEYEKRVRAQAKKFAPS
DTT redox prof: compounds producing H2O2 with reducing agent – biochemical, NIH compound library profiling, artefact control for MLSCN library redox annotation, primary screen; DTT-dependent redox cycling H2O2, phenol red/HRP absorbance; 100% = 100 µM peroxide control, 0% = buffer; activation, % at 10 µM; 0.03% of 200,000 active; AID 878;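 active means activation of at least 50% relative to the plate's high and low controls in the primary single-dose screen; inactive means activation below 50%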;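 further: compound incubated with DTT at 0.8 mM final as the reducing agent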
Starred values were filed as active, the others as inactive; ? = inconclusive; · = no result shown.

SMILES	GSTO1 counter	HKDC1 inhibitor	Apaf-1 inh	UBC9 SUMO inh	DTT redox prof
Cc1ccccc1NC(=O)Cc1nc(COC(=O)CNS(=O)(=O)c2cccc(Br)c2)cs1	1.1	1.1	8.1	-2.7	·
CC1CCCCC1NC(=O)NC(=O)CCl (configuration not stated)	93.8*	7.5	-0.6	2.6	-0.1
Cc1ccc2[nH]c3c(=O)n(CC(=O)NCc4ccco4)ncc3c2c1	36.2*	0.4	-12.0	22.4	·
CCn1c(SCC(=O)NC2CC2)nnc1-c1csc(C)c1	2.8	-5.5	-0.3	17.8	·
COc1ccccc1-c1nnc(SCC(=O)Nc2cccnc2Cl)n1C	·	-4.5	0.2	·	·
Cc1ccc(S(=O)(=O)NNC(=O)Nc2ccc(C)c(C)c2)c(C)c1	2.1	-3.3	18.1	-9.7	·
Oc1ccc(Cl)cc1C=Nc1ccc2c3c(cccc13)CC2	7.1	5.2	2.8	57.1*	0.2
COc1cc2cc(CCCOC(=O)c3ccc(C(F)(F)F)cc3)oc(=O)c2cc1OC	·	2.5	10.3	·	·
CCCCCc1cc(=O)oc2c(C(CCN3CCCC(C)C3)c3ccc4c(c3)OCO4)c(OC)cc(OC)c12 (configuration not stated)	-2.5	0.6	65.6*	-12.9	·
CN(C)C=Nc1ccc2nn(-c3ccccc3)nc2c1	9.3	8.9	36.9	59.6*	-0.5
C/C(=C/C(=O)NCc1ccccc1)C(=O)O	-1.3	2.1	-4.4	52.5*	-7.2
Cc1nn(-c2ccccc2)c2c1C1(C(=O)N(C)c3ccccc31)C(C#N)=C(N)O2 (configuration not stated)	37.2*	13.7	12.2	-10.9	0.1
C#CCOCCOCCOCCNc1nc(N2CCN(C(=O)CCCCCCCCCCNC(=O)[C@H](CCCCN)n3cc(C)nn3)CC2)nc(N2CCN(C(=O)CCCCCCCCCCNC(=O)[C@H](CCCCN)n3cc(CCCC(=O)O)nn3)CC2)n1	-0.7	-10.7	62.7*	·	·
CCCCn1c(NC(=O)CC)c(C#N)c2nc3ccccc3nc21	7.8	4.4	10.5	10.4	2.8
O=C1NC(=O)[C@@H]2C3c4ccccc4C=CN3[C@H](C(=O)c3cccs3)[C@H]12 (some centres not stated)	35.4*	·	47.4*	-0.5	0.0
CCOc1ccc(N=C/C=C/c2ccccc2)c(O)c1	54.5*	32.4	24.1	28.9	·
O=C1c2cccc3cccc(c23)C(=O)N1CC1CCCO1 (configuration not stated)	6.0	0.8	-0.7	0.1	-1.0
Cc1ccc(-n2c(N)c(C(=O)Nc3c(C)n(C)n(-c4ccccc4)c3=O)c3nc4ccccc4nc32)cc1C	-7.0	·	42.4*	25.0	1.2
CC(=O)c1c(C(C)=O)c(C)n(-c2cccc([N+](=O)[O-])c2)c1C	13.9	-1.0	4.8	-8.7	-0.1
CC1CCCN(CC(O)CN2CCN(CC(O)CN3CCCC(C)C3)C(C)C2)C1 (configuration not stated)	·	-7.3	·	·	·
O=C(N/N=C/c1ccc(Cl)c([N+](=O)[O-])c1)c1cc(-c2ccc3c4c(cccc24)CC3)n[nH]1	-6.0	-6.2	-8.4	51.1*	·
Cc1ccc(CSc2nnc(NC(=O)C3=COCCO3)s2)cc1	·	-1.1	0.9	·	·
COc1ccc(NC(=O)CCl)cn1	56.4*	·	67.2*	82.7*	·
O=C(N/N=C/c1cccc([N+](=O)[O-])c1)c1cc(-c2ccc3c4c(cccc24)CC3)n[nH]1	3.7	-4.7	10.3	34.1	0.4
COC(=O)c1cc(OC)nc(OC)c1	0.7	-5.5	-5.2	-1.9	·
SMILES	GSTO1 counter	HKDC1 inhibitor	Apaf-1 inh	UBC9 SUMO inh	DTT redox prof
Cc1ccc2c(CC(=O)NCC3(N4CCOCC4)CCCCC3)coc2c1C	·	-0.3	8.2	·	·
Cc1cc2ccccc2n1CCNC(=O)Cc1ccccc1	4.6	-1.4	29.5	11.6	-3.0
Cc1cccc(Nc2nc(N)nc(CCl)n2)c1C	65.0*	-1.1	-26.2	-31.2	·
COCC(C)NC(=O)NC1(C(F)(F)F)Oc2ccc(Cl)cc2O1 (configuration not stated)	36.5*	-3.1	9.4	15.0	0.1
COc1ccc(C(=O)c2no[n+]([O-])c2C(=O)c2ccc(OC)cc2)cc1	32.0	17.4	15.2	-13.0	-1.2
CCOC(=O)C(C)(C)N(Cc1ccc(C)cc1)S(=O)(=O)c1ccc(Cl)c([N+](=O)[O-])c1	61.8*	5.0	11.2	-17.9	0.8
COC/C=C/C1=CC2=CC(=O)C(C)(O)C(=O)C2=CO1 (configuration not stated)	42.0*	·	6.2	·	·
CCOC(=O)C1(C)C=C(Nc2ccc(O)cc2)C(=O)N1c1ccc(O)cc1 (configuration not stated)	89.2*	-1.2	15.9	44.4	-0.5
COc1ccc(-c2c(C(F)(F)F)[nH]n3c(=O)cc(-c4ccccc4)nc23)cc1	23.1	11.5	7.0	50.9*	·
COc1ccc(-c2nc3ccc([N+](=O)[O-])cc3[nH]2)cc1	-14.1	-3.6	·	54.8*	0.2
Cc1ccc(CNC(=O)c2ccccc2NC(=O)CSc2nnnn2C)cc1	37.0*	-2.7	2.7	6.2	-0.1
N#Cc1c(N)nc2c3c(sc(=N)c2c1N)NC(=O)CC3c1c(F)cccc1Cl (configuration not stated)	34.9*	1.1	21.5	-41.3	-3.4
N#CC(C#N)=C(N)/C(C#N)=C/c1cc(O)c(O)c(O)c1	64.4*	29.6	8.5	·	·
COc1ccc(CCC(=O)N2CCCC(Nc3ccccc3)C2)cc1OC (configuration not stated)	1.1	0.5	11.1	19.4	·
Cc1ccc(NC(=O)c2cc3c(CO)cnc(C)c3oc2=Nc2cccc(C(N)=O)c2)cc1	2.2	-2.7	-14.8	-13.3	·
O=[N+]([O-])c1ccc(N=Nc2c(Cl)cc(O)cc2Cl)cc1	56.5*	10.9	·	10.2	·
COc1ccc(NC(=O)C2CCC(N3C(=O)C4C5C=CC(C5)C4C3=O)CC2)cc1 (configuration not stated)	5.0	3.5	-2.5	-2.5	0.0
CCCN(CCC)CCCNC(=O)c1cc2c(=O)[nH]c3ccccc3c2s1	3.8	4.6	6.0	16.7	·
COc1cc(CC(=O)NCC2CCCCC2)cc(OC)c1OC	-0.8	2.9	2.1	19.0	·
Cc1c(CC(=O)N2CCN(C(=O)C3COc4ccccc4O3)CC2)c(=O)oc2c(C)c(O)ccc12 (configuration not stated)	-2.2	-2.5	10.7	50.1*	·
c1coc(C2Nc3cccc4cccc(c34)N2)c1	50.4*	·	30.8	?	1.2
COc1ccc(NC(=O)[C@@H]2[C@@H]3C(=O)N(C4CCCCC4)C(=O)[C@@H]3C3c4ccccc4C=CN32)cc1 (some centres not stated)	-2.3	4.6	51.0*	29.7	-0.3
CC(C)c1ccc(NNC(=O)C2CCC2)cc1	13.8	-5.9	3.4	22.7	·
